Values after ≈ are worked out from the molar mass of the structure shown.
Columns and labels:
Aspergillus niger [1] = test: microbe, parasite or virus in culture; type: functional; details: van Tiegen BAM4 ATCC 6275, 168 h
Aspergillus versicolor [2] = test: microbe, parasite or virus in culture; type: functional; details: BAM8 ATCC 11730, 168 h
Paecilomyces variotii [3] = test: microbe, parasite or virus in culture; type: functional; details: BAM19 ATCC 18502, 168 h
Talaromyces funiculosus [4] = test: microbe, parasite or virus in culture; type: functional; details: BAM22 ATCC 11797, 168 h
Trichoderma viride [5] = test: Antifungal activity against Trichoderma viride Pers after 7 days by microtiter method; type: functional; details: 168 h
Penicillium cyclopium [6] = test: Antifungal activity against Penicillium cyclopium Westling after 7 days by microtiter method; type: functional; details: 168 h
Aureobasidium pullulans [7] = test: microbe, parasite or virus in culture; type: functional; details: BAM10 ATCC 9348, 168 h
Chaetomium globosum [8] = test: microbe, parasite or virus in culture; type: functional; details: BAM12 ATCC 6205, 168 h
MCF7 = test: cells; type: functional, cell-based; details: Homo sapiens, MCF7, 72 h
MDA-MB-231 = test: cells; type: functional, cell-based; details: Homo sapiens, MDA-MB-231, 72 h
DLD-1 = test: cells; type: functional, cell-based; details: Homo sapiens, DLD-1, 72 h
LoVo = test: cells; type: functional, cell-based; details: Homo sapiens, 72 h
cells = type: cell-based; details: Homo sapiens, 72 h
SK-OV-3 [9] = test: cells; type: functional, cell-based; details: Homo sapiens, SK-OV-3, 72 h
SK-OV-3 [10] = test: cells; type: functional, cell-based; details: Homo sapiens, SK-OV-3, 72 h; remark: listed apart in the source
Aspergillus niger [11] = test: Fungicidal activity against Aspergillus niger van Tiegen BAM4 ATCC 6275 after 7 days by microtiter method; type: functional; details: van Tiegen BAM4 ATCC 6275, 168 h
Method in brief: (§1)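 Single-spore isolates kept on PDA slants. Spore suspensions ([…] CFU/mL) taken from two-week slants. Compound stock was 10 mg in 200 µL methanol; 10 µL of stock added to 100 µL PDA (39 g/L) per well, then 10 µL spores. Incubated aerobically 7 days, 28±1°C, RH >95%, dark. Growth scored on a three-point scale (+/±/−). Triplicates, with untreated and IPBC controls.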

Aspergillus versicolor [12] = test: Fungicidal activity against Aspergillus versicolor BAM8 ATCC 11730 after 7 days by microtiter method; type: functional; details: BAM8 ATCC 11730, 168 h
Method in brief: as §1

Paecilomyces variotii [13] = test: Fungicidal activity against Paecilomyces variotii BAM19 ATCC 18502 after 7 days by microtiter method; type: functional; details: BAM19 ATCC 18502, 168 h
Method in brief: as §1

Talaromyces funiculosus [14] = test: Fungicidal activity against Penicillium funiculosum BAM22 ATCC 11797 after 7 days by microtiter method; type: functional; details: BAM22 ATCC 11797, 168 h
Method in brief: as §1

Trichoderma viride [15] = test: Fungicidal activity against Trichoderma viride Pers after 7 days by microtiter method; type: functional; details: 168 h
Method in brief: as §1

Penicillium cyclopium [16] = test: Fungicidal activity against Penicillium cyclopium Westling after 7 days by microtiter method; type: functional; details: 168 h
Method in brief: as §1

Aureobasidium pullulans [17] = test: Fungicidal activity against Aureobasidium pullulans BAM10 ATCC 9348 after 7 days by microtiter method; type: functional; details: BAM10 ATCC 9348, 168 h
Method in brief: as §1

Chaetomium globosum [18] = test: Fungicidal activity against Chaetomium globosum BAM12 ATCC 6205 after 7 days by microtiter method; type: functional; details: BAM12 ATCC 6205, 168 h
Method in brief: as §1

SMILES | MFC (Aspergillus niger [1]) [µg/mL] | MFC (Aspergillus versicolor [2]) [µg/mL] | MFC (Paecilomyces variotii [3]) [µg/mL] | MFC (Talaromyces funiculosus [4]) [µg/mL] | MFC (Trichoderma viride [5]) [µg/mL] | MIC (Penicillium cyclopium [6]) [µg/mL] | MIC (Aureobasidium pullulans [7]) [µg/mL] | MIC (Chaetomium globosum [8]) [µg/mL] | IC50 (DLD-1) [nM] | IC50 (LoVo) [nM] | IC50 (cells) [nM] | IC50 (SK-OV-3 [9]) [nM] | IC50 (SK-OV-3 [10]) [nM] | MFC (Aspergillus niger [11]) [µg/mL] | MFC (Aspergillus versicolor [12]) [µg/mL] | MFC (Paecilomyces variotii [13]) [µg/mL] | MFC (Talaromyces funiculosus [14]) [µg/mL] | MFC (Trichoderma viride [15]) [µg/mL] | MFC (Penicillium cyclopium [16]) [µg/mL] | MFC (Aureobasidium pullulans [17]) [µg/mL] | further results
CCCSc1ccc2c(cc1=O)[C@@H](NC(C)=O)CCc1cc(OC)c(OC)c(OC)c1-2 | > 4000 | > 4000 | > 4000 | > 4000 | > 4000 | > 4000 | > 4000 | > 4000 |  |  |  |  |  |  |  |  |  |  |  |  | 
CCCCSc1ccc2c(cc1=O)[C@@H](N)CCc1cc(OC)c(OC)c(OC)c1-2 | > 4000 | > 4000 | 1000 (≈ 2410 µM) | 1000 (≈ 2410 µM) | 2000 (≈ 4810 µM) | 260 (≈ 626 µM) | 260 (≈ 626 µM) | 130 (≈ 313 µM) | 720 | 1870 | 2170 | 9 | 62 | > 4000 | > 4000 | 1000 (≈ 2410 µM) | 1000 (≈ 2410 µM) | 2000 (≈ 4810 µM) | 260 (≈ 626 µM) | 260 (≈ 626 µM) | IC50 (MCF7): 1460 nM; IC50 (MDA-MB-231): 4180 nM; MFC (Chaetomium globosum [18]): 130 µg/mL (≈ 313 µM)
CCSc1ccc2c(cc1=O)[C@@H](N)CCc1cc(OC)c(OC)c(OC)c1-2 | > 4000 | > 4000 | > 4000 | > 4000 | > 4000 | > 4000 | > 4000 | > 4000 | 510 | 390 | 150 | 305 | 409 |  |  |  |  |  |  |  | IC50 (MCF7): 1620 nM; IC50 (MDA-MB-231): 3550 nM
CCSc1ccc2c(cc1=O)[C@@H](NC(C)=O)CCc1cc(OC)c(OC)c(OC)c1-2 | > 4000 | > 4000 | > 4000 | > 4000 | > 4000 | > 4000 | > 4000 | > 4000 |  |  |  |  |  |  |  |  |  |  |  |  | 
CCCCSc1ccc2c(cc1=O)[C@@H](NC(C)=O)CCc1cc(OC)c(OC)c(OC)c1-2 | > 4000 | > 4000 | > 4000 | > 4000 | > 4000 | > 4000 | > 4000 | > 4000 |  |  |  |  |  |  |  |  |  |  |  |  | 
COc1cc2c(c(OC)c1OC)-c1ccc(SC(C)C)c(=O)cc1[C@@H](NC(C)=O)CC2 | > 4000 | > 4000 | > 4000 | > 4000 | > 4000 | > 4000 | > 4000 | > 4000 |  |  |  |  |  |  |  |  |  |  |  |  | 
CCCSc1ccc2c(cc1=O)[C@@H](N)CCc1cc(OC)c(OC)c(OC)c1-2 | > 4000 | > 4000 | 1000 (≈ 2490 µM) | 2000 (≈ 4980 µM) | 2000 (≈ 4980 µM) | 2000 (≈ 4980 µM) | > 4000 | > 4000 | 3420 | 3830 | 670 | 22 | 46 | > 4000 | > 4000 | 1000 (≈ 2490 µM) | 2000 (≈ 4980 µM) | 2000 (≈ 4980 µM) | 2000 (≈ 4980 µM) | > 4000 | IC50 (MCF7): 2080 nM; IC50 (MDA-MB-231): 4240 nM; MFC (Chaetomium globosum [18]): > 4000 µg/mL
COc1cc2c(c(OC)c1OC)-c1ccc(SC(C)C)c(=O)cc1[C@@H](N)CC2 | > 4000 | > 4000 | 1000 (≈ 2490 µM) | 1000 (≈ 2490 µM) | 2000 (≈ 4980 µM) | 500 (≈ 1250 µM) | 260 (≈ 648 µM) | 130 (≈ 324 µM) | 6260 | 130 | 1680 | 4 | 27 | > 4000 | > 4000 | 1000 (≈ 2490 µM) | 1000 (≈ 2490 µM) | 2000 (≈ 4980 µM) | 500 (≈ 1250 µM) | 260 (≈ 648 µM) | IC50 (MCF7): 4900 nM; IC50 (MDA-MB-231): 5000 nM; MFC (Chaetomium globosum [18]): 130 µg/mL (≈ 324 µM)
O=C(/C=C/c1ccccc1)c1ccccc1 [CHALCONE] | 65 (≈ 312 µM) | 2000 (≈ 9600 µM) | 1000 (≈ 4800 µM) | 130 (≈ 624 µM) | 500 (≈ 2400 µM) | 260 (≈ 1250 µM) | 500 (≈ 2400 µM) | 130 (≈ 624 µM) |  |  |  |  |  | 65 (≈ 312 µM) | 2000 (≈ 9600 µM) | 1000 (≈ 4800 µM) | 130 (≈ 624 µM) | 500 (≈ 2400 µM) | 260 (≈ 1250 µM) | 500 (≈ 2400 µM) | MFC (Chaetomium globosum [18]): 130 µg/mL (≈ 624 µM)
COc1cc2c(c(OC)c1OC)-c1ccc(OC)c(=O)cc1[C@@H](NC(C)=O)CC2 [COLCHICINE] | > 4000 | > 4000 | > 4000 | > 4000 | > 4000 | > 4000 | 0.001 (≈ 0.0025 µM) | > 4000 | 43 | 119 | 586 | 198 | 210 | > 4000 | > 4000 | > 4000 | > 4000 | > 4000 | > 4000 | 0.001 (≈ 0.0025 µM) | IC50 (MCF7): 41 nM; IC50 (MDA-MB-231): 25 nM; MFC (Chaetomium globosum [18]): > 4000 µg/mL
COc1cccc2c1C(=O)c1c(O)c3c(c(O)c1C2=O)C[C@@](O)(C(=O)CO)C[C@@H]3O[C@H]1C[C@H](N)[C@H](O)[C@H](C)O1 [DOXORUBICIN] |  |  |  |  |  |  |  |  | 145 | 78.3 | 850 | 32.6 | 128 |  |  |  |  |  |  |  | 
CCCCNC(=O)OCC#CI [IODOCARB] | 2 (≈ 7.12 µM) | 2 (≈ 7.12 µM) | 2 (≈ 7.12 µM) | 2 (≈ 7.12 µM) | 100 (≈ 356 µM) | 2 (≈ 7.12 µM) | 1 (≈ 3.56 µM) | 5 (≈ 17.8 µM) |  |  |  |  |  | 2 (≈ 7.12 µM) | 2 (≈ 7.12 µM) | 2 (≈ 7.12 µM) | 2 (≈ 7.12 µM) | 100 (≈ 356 µM) | 2 (≈ 7.12 µM) | 1 (≈ 3.56 µM) | MFC (Chaetomium globosum [18]): 5 µg/mL (≈ 17.8 µM)

From ChEMBL document CHEMBL4257561, “7-Deacetyl-10-alkylthiocolchicine derivatives - new compounds with potent anticancer and fungicidal activity” (Medchemcomm, 2018)
